Laboratory results published in ChEMBL document CHEMBL1121923, “N2- and C-7 substituted actinomycin D analogues: synthesis, DNA-binding affinity, and biochemical and biological properties. Structure-activity relationship” (J Med Chem, 1981).

Organism: Bos taurus
Test: Thermal denaturation (deltaTm) of compound against calf thymus DNA was measured
Assay type: ADME
Conditions: cattle, in vitro
Outline: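 Calf thymus DNA (MW 100 000–500 000) in 0.01 M phosphate, 5 × 10^-3 M EDTA, pH 7.0; drug 7 × 10^-4 M, DNA nucleotide 7 × 10^-3 M; 259 nm absorbance read at 0.25–1.0 °C steps; Tm taken at 50% hyperchromicity; ΔTm = complex Tm minus DNA Tm.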

| SMILES | Delta Tm |
| --- | --- |
| Cc1c2oc3c(C)ccc(C(=O)N[C@@H]4C(=O)N[C@H](C(C)C)C(=O)N5CCC[C@H]5C(=O)N(C)CC(=O)N(C)[C@@H](C(C)C)C(=O)O[C@@H]4C)c3nc-2c(C(=O)N[C@@H]2C(=O)N[C@H](C(C)C)C(=O)N3CCC[C@H]3C(=O)N(C)CC(=O)N(C)[C@@H](C(C)C)C(=O)O[C@@H]2C)c(NCCCN)c1=O | 6.2 |
| Cc1c2oc3c(C)c(O)c(N)c(C(=O)N[C@@H]4C(=O)N[C@H](C(C)C)C(=O)N5CCC[C@H]5C(=O)N(C)CC(=O)N(C)[C@@H](C(C)C)C(=O)O[C@@H]4C)c3nc-2c(C(=O)N[C@@H]2C(=O)N[C@H](C(C)C)C(=O)N3CCC[C@H]3C(=O)N(C)CC(=O)N(C)[C@@H](C(C)C)C(=O)O[C@@H]2C)c/c1=N/Cc1ccc(Cl)c(Cl)c1 | 7 |
| CCCOc1cc(C(=O)N[C@@H]2C(=O)N[C@H](C(C)C)C(=O)N3CCC[C@H]3C(=O)N(C)CC(=O)N(C)[C@@H](C(C)C)C(=O)O[C@@H]2C)c2nc3c(C(=O)N[C@@H]4C(=O)N[C@H](C(C)C)C(=O)N5CCC[C@H]5C(=O)N(C)CC(=O)N(C)[C@@H](C(C)C)C(=O)O[C@@H]4C)c(N)c(=O)c(C)c-3oc2c1C | 3.5 |
| Cc1c2oc3c(C)c(O)c(N)c(C(=O)N[C@@H]4C(=O)N[C@H](C(C)C)C(=O)N5CCC[C@H]5C(=O)N(C)CC(=O)N(C)[C@@H](C(C)C)C(=O)O[C@@H]4C)c3nc-2c(C(=O)N[C@@H]2C(=O)N[C@H](C(C)C)C(=O)N3CCC[C@H]3C(=O)N(C)CC(=O)N(C)[C@@H](C(C)C)C(=O)O[C@@H]2C)c/c1=N/Cc1ccccc1 | 6.6 |
| Cc1c2oc3c(C)ccc(C(=O)N[C@@H]4C(=O)N[C@H](C(C)C)C(=O)N5CCC[C@H]5C(=O)N(C)CC(=O)N(C)[C@@H](C(C)C)C(=O)O[C@@H]4C)c3nc-2c(C(=O)N[C@@H]2C(=O)N[C@H](C(C)C)C(=O)N3CCC[C@H]3C(=O)N(C)CC(=O)N(C)[C@@H](C(C)C)C(=O)O[C@@H]2C)c(NCCCCCCCCCCN)c1=O | 6.6 |
| CCCCCCCCCCCNc1c(C(=O)N[C@@H]2C(=O)N[C@H](C(C)C)C(=O)N3CCC[C@H]3C(=O)N(C)CC(=O)N(C)[C@@H](C(C)C)C(=O)O[C@@H]2C)c2nc3c(C(=O)N[C@@H]4C(=O)N[C@H](C(C)C)C(=O)N5CCC[C@H]5C(=O)N(C)CC(=O)N(C)[C@@H](C(C)C)C(=O)O[C@@H]4C)ccc(C)c3oc-2c(C)c1=O | 0 |
| CCCCNc1c(C(=O)N[C@@H]2C(=O)N[C@H](C(C)C)C(=O)N3CCC[C@H]3C(=O)N(C)CC(=O)N(C)[C@@H](C(C)C)C(=O)O[C@@H]2C)c2nc3c(C(=O)N[C@@H]4C(=O)N[C@H](C(C)C)C(=O)N5CCC[C@H]5C(=O)N(C)CC(=O)N(C)[C@@H](C(C)C)C(=O)O[C@@H]4C)ccc(C)c3oc-2c(C)c1=O | 0.2 |
| CCCCCCOc1cc(C(=O)N[C@@H]2C(=O)N[C@H](C(C)C)C(=O)N3CCC[C@H]3C(=O)N(C)CC(=O)N(C)[C@@H](C(C)C)C(=O)O[C@@H]2C)c2nc3c(C(=O)N[C@@H]4C(=O)N[C@H](C(C)C)C(=O)N5CCC[C@H]5C(=O)N(C)CC(=O)N(C)[C@@H](C(C)C)C(=O)O[C@@H]4C)c(N)c(=O)c(C)c-3oc2c1C | 1 |
| Cc1c2oc3c(C)c(O)c(N)c(C(=O)N[C@@H]4C(=O)N[C@H](C(C)C)C(=O)N5CCC[C@H]5C(=O)N(C)CC(=O)N(C)[C@@H](C(C)C)C(=O)O[C@@H]4C)c3nc-2c(C(=O)N[C@@H]2C(=O)N[C@H](C(C)C)C(=O)N3CCC[C@H]3C(=O)N(C)CC(=O)N(C)[C@@H](C(C)C)C(=O)O[C@@H]2C)cc1=N | 8.2 |
| Cc1c2oc3c(C)ccc(C(=O)N[C@@H]4C(=O)N[C@H](C(C)C)C(=O)N5CCC[C@H]5C(=O)N(C)CC(=O)N(C)[C@@H](C(C)C)C(=O)O[C@@H]4C)c3nc-2c(C(=O)N[C@@H]2C(=O)N[C@H](C(C)C)C(=O)N3CCC[C@H]3C(=O)N(C)CC(=O)N(C)[C@@H](C(C)C)C(=O)O[C@@H]2C)c(NCCCCN)c1=O | 1.8 |
| CCOc1cc(C(=O)N[C@@H]2C(=O)N[C@H](C(C)C)C(=O)N3CCC[C@H]3C(=O)N(C)CC(=O)N(C)[C@@H](C(C)C)C(=O)O[C@@H]2C)c2nc3c(C(=O)N[C@@H]4C(=O)N[C@H](C(C)C)C(=O)N5CCC[C@H]5C(=O)N(C)CC(=O)N(C)[C@@H](C(C)C)C(=O)O[C@@H]4C)c(N)c(=O)c(C)c-3oc2c1C | 5.9 |
| CCCCCCCCCNc1c(C(=O)N[C@@H]2C(=O)N[C@H](C(C)C)C(=O)N3CCC[C@H]3C(=O)N(C)CC(=O)N(C)[C@@H](C(C)C)C(=O)O[C@@H]2C)c2nc3c(C(=O)N[C@@H]4C(=O)N[C@H](C(C)C)C(=O)N5CCC[C@H]5C(=O)N(C)CC(=O)N(C)[C@@H](C(C)C)C(=O)O[C@@H]4C)ccc(C)c3oc-2c(C)c1=O | 0 |
| Cc1c2oc3c(C)c(OCc4ccc(Cl)cc4)cc(C(=O)N[C@@H]4C(=O)N[C@H](C(C)C)C(=O)N5CCC[C@H]5C(=O)N(C)CC(=O)N(C)[C@@H](C(C)C)C(=O)O[C@@H]4C)c3nc-2c(C(=O)N[C@@H]2C(=O)N[C@H](C(C)C)C(=O)N3CCC[C@H]3C(=O)N(C)CC(=O)N(C)[C@@H](C(C)C)C(=O)O[C@@H]2C)c(N)c1=O | 0 |
| CCCCOc1cc(C(=O)N[C@@H]2C(=O)N[C@H](C(C)C)C(=O)N3CCC[C@H]3C(=O)N(C)CC(=O)N(C)[C@@H](C(C)C)C(=O)O[C@@H]2C)c2nc3c(C(=O)N[C@@H]4C(=O)N[C@H](C(C)C)C(=O)N5CCC[C@H]5C(=O)N(C)CC(=O)N(C)[C@@H](C(C)C)C(=O)O[C@@H]4C)c(N)c(=O)c(C)c-3oc2c1C | 2.7 |
| Cc1c2oc3c(C)c(O)c(N)c(C(=O)N[C@@H]4C(=O)N[C@H](C(C)C)C(=O)N5CCC[C@H]5C(=O)N(C)CC(=O)N(C)[C@@H](C(C)C)C(=O)O[C@@H]4C)c3nc-2c(C(=O)N[C@@H]2C(=O)N[C@H](C(C)C)C(=O)N3CCC[C@H]3C(=O)N(C)CC(=O)N(C)[C@@H](C(C)C)C(=O)O[C@@H]2C)c/c1=N/Cc1ccco1 | 5.8 |
| Cc1c2oc3c(C)c(O)c(N)c(C(=O)N[C@@H]4C(=O)N[C@H](C(C)C)C(=O)N5CCC[C@H]5C(=O)N(C)CC(=O)N(C)[C@@H](C(C)C)C(=O)O[C@@H]4C)c3nc-2c(C(=O)N[C@@H]2C(=O)N[C@H](C(C)C)C(=O)N3CCC[C@H]3C(=O)N(C)CC(=O)N(C)[C@@H](C(C)C)C(=O)O[C@@H]2C)c/c1=N/Cc1ccc[nH]1 | 15.8 |
| Cc1c2oc3c(C)c(OCc4ccc([N+](=O)[O-])cc4)cc(C(=O)N[C@@H]4C(=O)N[C@H](C(C)C)C(=O)N5CCC[C@H]5C(=O)N(C)CC(=O)N(C)[C@@H](C(C)C)C(=O)O[C@@H]4C)c3nc-2c(C(=O)N[C@@H]2C(=O)N[C@H](C(C)C)C(=O)N3CCC[C@H]3C(=O)N(C)CC(=O)N(C)[C@@H](C(C)C)C(=O)O[C@@H]2C)c(N)c1=O | 0 |
| CCCCCCCOc1cc(C(=O)N[C@@H]2C(=O)N[C@H](C(C)C)C(=O)N3CCC[C@H]3C(=O)N(C)CC(=O)N(C)[C@@H](C(C)C)C(=O)O[C@@H]2C)c2nc3c(C(=O)N[C@@H]4C(=O)N[C@H](C(C)C)C(=O)N5CCC[C@H]5C(=O)N(C)CC(=O)N(C)[C@@H](C(C)C)C(=O)O[C@@H]4C)c(N)c(=O)c(C)c-3oc2c1C | 0 |
| Cc1c2oc3c(C)ccc(C(=O)N[C@@H]4C(=O)N[C@H](C(C)C)C(=O)N5CCC[C@H]5C(=O)N(C)CC(=O)N(C)[C@@H](C(C)C)C(=O)O[C@@H]4C)c3nc-2c(C(=O)N[C@@H]2C(=O)N[C@H](C(C)C)C(=O)N3CCC[C@H]3C(=O)N(C)CC(=O)N(C)[C@@H](C(C)C)C(=O)O[C@@H]2C)c(NCCCCCCCCN)c1=O | 0.3 |
| CCCCCCCCC/N=c1/cc(C(=O)N[C@@H]2C(=O)N[C@H](C(C)C)C(=O)N3CCC[C@H]3C(=O)N(C)CC(=O)N(C)[C@@H](C(C)C)C(=O)O[C@@H]2C)c2nc3c(C(=O)N[C@@H]4C(=O)N[C@H](C(C)C)C(=O)N5CCC[C@H]5C(=O)N(C)CC(=O)N(C)[C@@H](C(C)C)C(=O)O[C@@H]4C)c(N)c(O)c(C)c3oc-2c1C | 1.1 |
| Cc1c2oc3c(C)c(O)c(N)c(C(=O)N[C@@H]4C(=O)N[C@H](C(C)C)C(=O)N5CCC[C@H]5C(=O)N(C)CC(=O)N(C)[C@@H](C(C)C)C(=O)O[C@@H]4C)c3nc-2c(C(=O)N[C@@H]2C(=O)N[C@H](C(C)C)C(=O)N3CCC[C@H]3C(=O)N(C)CC(=O)N(C)[C@@H](C(C)C)C(=O)O[C@@H]2C)cc1=O | 6.7 |
| Cc1c2oc3c(C)c(O)c(N)c(C(=O)N[C@@H]4C(=O)N[C@H](C(C)C)C(=O)N5CCC[C@H]5C(=O)N(C)CC(=O)N(C)[C@@H](C(C)C)C(=O)O[C@@H]4C)c3nc-2c(C(=O)N[C@@H]2C(=O)N[C@H](C(C)C)C(=O)N3CCC[C@H]3C(=O)N(C)CC(=O)N(C)[C@@H](C(C)C)C(=O)O[C@@H]2C)c/c1=N/Cc1cccc(Oc2ccccc2)c1 | 5.3 |
| CCCCCNc1c(C(=O)N[C@@H]2C(=O)N[C@H](C(C)C)C(=O)N3CCC[C@H]3C(=O)N(C)CC(=O)N(C)[C@@H](C(C)C)C(=O)O[C@@H]2C)c2nc3c(C(=O)N[C@@H]4C(=O)N[C@H](C(C)C)C(=O)N5CCC[C@H]5C(=O)N(C)CC(=O)N(C)[C@@H](C(C)C)C(=O)O[C@@H]4C)ccc(C)c3oc-2c(C)c1=O | 0 |
| CCCCCCNc1c(C(=O)N[C@@H]2C(=O)N[C@H](C(C)C)C(=O)N3CCC[C@H]3C(=O)N(C)CC(=O)N(C)[C@@H](C(C)C)C(=O)O[C@@H]2C)c2nc3c(C(=O)N[C@@H]4C(=O)N[C@H](C(C)C)C(=O)N5CCC[C@H]5C(=O)N(C)CC(=O)N(C)[C@@H](C(C)C)C(=O)O[C@@H]4C)ccc(C)c3oc-2c(C)c1=O | 0 |
| COc1cc(C(=O)N[C@@H]2C(=O)N[C@H](C(C)C)C(=O)N3CCC[C@H]3C(=O)N(C)CC(=O)N(C)[C@@H](C(C)C)C(=O)O[C@@H]2C)c2nc3c(C(=O)N[C@@H]4C(=O)N[C@H](C(C)C)C(=O)N5CCC[C@H]5C(=O)N(C)CC(=O)N(C)[C@@H](C(C)C)C(=O)O[C@@H]4C)c(N)c(=O)c(C)c-3oc2c1C | 5.5 |
| CCCNc1c(C(=O)N[C@@H]2C(=O)N[C@H](C(C)C)C(=O)N3CCC[C@H]3C(=O)N(C)CC(=O)N(C)[C@@H](C(C)C)C(=O)O[C@@H]2C)c2nc3c(C(=O)N[C@@H]4C(=O)N[C@H](C(C)C)C(=O)N5CCC[C@H]5C(=O)N(C)CC(=O)N(C)[C@@H](C(C)C)C(=O)O[C@@H]4C)ccc(C)c3oc-2c(C)c1=O | 1.5 |
